Values belong to the compound of their own block, whether it stands above or below them.
How the values were obtained:
[1] = target: T1, Metabotropic glutamate receptor 2 (Rattus norvegicus, UniProt P31421); test: Effective concentration for agonistic activity towards metabotropic glutamate receptor 2 of rat expressed in CHO cells; format: functional, cell-based
[2] = target: T1, Metabotropic glutamate receptor 2; test: Binding affinity towards metabotropic glutamate receptor 2 of rat expressed in CHO cells was determined by using [3H]MGS-0008; format: cell-based
[3] = target: T2, Metabotropic glutamate receptor 3 (Rattus norvegicus, UniProt P31422); test: Binding affinity towards metabotropic glutamate receptor 3 of rat expressed in CHO cells was determined by using [3H]MGS-0008; format: cell-based
[4] = target: T3, Metabotropic glutamate receptor 1 (Rattus norvegicus, UniProt P23385); test: Effective concentration for agonistic activity towards metabotropic glutamate receptor 1 of rat expressed in CHO cells; format: functional, cell-based
[5] = target: T4, Metabotropic glutamate receptor 5 (Rattus norvegicus, UniProt P31424); test: Effective concentration for agonistic activity towards metabotropic glutamate receptor 5 of rat expressed in CHO cells; format: functional, cell-based
[6] = target: T5, Metabotropic glutamate receptor 6 (Rattus norvegicus, UniProt P35349); test: Effective concentration for agonistic activity towards metabotropic glutamate receptor 6 of rat expressed in CHO cells; format: functional, cell-based
[7] = target: T3, Metabotropic glutamate receptor 1; test: Concentration required to inhibit metabotropic glutamate receptor 1 activity of rat expressed in CHO cells; format: cell-based
[8] = target: Metabotropic glutamate receptor 4 (Rattus norvegicus, UniProt P31423); test: Concentration required to inhibit metabotropic glutamate receptor 4 activity of rat expressed in CHO cells; format: cell-based
[9] = target: T4, Metabotropic glutamate receptor 5; test: Concentration required to inhibit metabotropic glutamate receptor 5 activity of rat expressed in CHO cells; format: cell-based
[10] = target: T5, Metabotropic glutamate receptor 6; test: Concentration required to inhibit metabotropic glutamate receptor 6 activity of rat expressed in CHO cells; format: cell-based
[11] = target: Metabotropic glutamate receptor 7 (Rattus norvegicus, UniProt P35400); test: Binding affinity towards metabotropic glutamate receptor 7 of rat expressed in CHO cells was determined by using [3H]LY341495
[12] = Half-life in rat upon oral dose of 30 mg/kg; format: ADME, organism-based; parameters: dose 30 mg/kg, route oral; settings: in vivo
Procedure, shortened: (§1)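 Fasted rats were dosed orally at 3, 10 or 30 mg/kg. Plasma concentration-time profiles were measured by LC/ESI-MS/MS. Cmax, Tmax, elimination half-life and AUCinf were derived per dose group and reported as mean ± deviation.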

[13] = Concentration of compound in brain of rat after 1 hr of oral dose 10 mg/kg; format: ADME, organism-based; parameters: dose 10 mg/kg, route oral
Procedure, shortened: (§2)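 Rats given a single peroral dose of 10 mg/kg. Plasma and cerebrum were sampled at 1, 3, 6 and 24 h. Concentrations were measured by LC/ESI-MS/MS using an internal standard. Detection limits were 1 ng/mL in plasma and 1.5 ng/g in brain. Tmax, Cmax, terminal half-life (lambda z) and predicted AUCinf were derived from the mean time-course levels.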

[14] = Concentration of compound in brain of rat after 3h of oral dose 10 mg/kg; format: ADME, organism-based; parameters: dose 10 mg/kg, route oral; procedure, shortened: as §2
[15] = Concentration of compound in brain of rat after 6 hr of oral dose 10 mg/kg; format: ADME, organism-based; parameters: dose 10 mg/kg, route oral; procedure, shortened: as §2
[16] = Peak plasma concentration in rats upon oral dose of 3 mg/kg; format: ADME, organism-based; parameters: dose 3 mg/kg, route oral; settings: rat; procedure, shortened: as §1
[17] = Peak plasma concentration in rats upon oral dose of 10 mg/kg; format: ADME, organism-based; parameters: dose 10 mg/kg, route oral; settings: rat; procedure, shortened: as §1
[18] = Peak plasma concentration in rats upon oral dose of 30 mg/kg; format: ADME, organism-based; parameters: dose 30 mg/kg, route oral; settings: rat; procedure, shortened: as §1
[19] = Peak plasma concentration in rat brain upon oral dose of 10 mg/kg; format: ADME, organism-based; parameters: dose 10 mg/kg, route oral; procedure, shortened: as §2
[20] = Peak plasma concentration in rat plasma upon oral dose of 10 mg/kg; format: ADME, organism-based; parameters: dose 10 mg/kg, route oral; procedure, shortened: as §2
[21] = Half-life in rat plasma upon oral dose of 10 mg/kg; format: ADME, organism-based; parameters: dose 10 mg/kg, route oral; procedure, shortened: as §2
[22] = Concentration of compound in plasma of rat after 1 hr of oral dose 10 mg/kg; format: ADME, organism-based; parameters: dose 10 mg/kg, route oral; procedure, shortened: as §2
[23] = Concentration of compound in plasma of rat after 3h of oral dose 10 mg/kg; format: ADME, organism-based; parameters: dose 10 mg/kg, route oral; procedure, shortened: as §2
[24] = Concentration of compound in plasma of rat after 6 hr of oral dose 10 mg/kg; format: ADME, organism-based; parameters: dose 10 mg/kg, route oral; procedure, shortened: as §2
[25] = Maximum time required to achieve peak plasma concentration upon oral dose of 3 mg/kg to rats; format: ADME, organism-based; parameters: dose 3 mg/kg, route oral; settings: rat; procedure, shortened: as §1
[26] = Maximum time required to achieve peak plasma concentration upon oral dose of 10 mg/kg to rats; format: ADME, organism-based; parameters: dose 10 mg/kg, route oral; settings: rat; procedure, shortened: as §1
[27] = Maximum time required to achieve peak plasma concentration upon oral dose of 30 mg/kg to rats; format: ADME, organism-based; parameters: dose 30 mg/kg, route oral; settings: rat; procedure, shortened: as §1
[28] = Maximum time required to achieve peak plasma concentration in rat brain upon oral dose of 10 mg/kg; format: ADME, organism-based; parameters: dose 10 mg/kg, route oral; procedure, shortened: as §2
[29] = Maximum time required to achieve peak plasma concentration in rat plasma upon oral dose of 10 mg/kg; format: ADME, organism-based; parameters: dose 10 mg/kg, route oral; procedure, shortened: as §2
[30] = Half-life in rat upon oral dose of 3 mg/kg; format: ADME, organism-based; parameters: dose 3 mg/kg, route oral; settings: in vivo; procedure, shortened: as §1
[31] = Half-life in rat upon oral dose of 10 mg/kg; format: ADME, organism-based; parameters: dose 10 mg/kg, route oral; settings: in vivo; procedure, shortened: as §1
[32] = target: T2, Metabotropic glutamate receptor 3; test: Effective concentration for agonistic activity towards metabotropic glutamate receptor 3 of rat expressed in CHO cells; format: functional, cell-based
[33] = target: T2, Metabotropic glutamate receptor 3; test: Concentration required to inhibit metabotropic glutamate receptor 3 activity of rat expressed in CHO cells; format: cell-based
[34] = Half-life in rat brain upon oral dose of 10 mg/kg; format: ADME, organism-based; parameters: dose 10 mg/kg, route oral; procedure, shortened: as §2
[35] = Concentration of compound in brain of rat after 24 hr of oral dose 10 mg/kg; format: ADME, organism-based; parameters: dose 10 mg/kg, route oral; procedure, shortened: as §2
[36] = Concentration of compound in plasma of rat after 24 hr of oral dose 10 mg/kg; format: ADME, organism-based; parameters: dose 10 mg/kg, route oral; procedure, shortened: as §2
[37] = target: T1, Metabotropic glutamate receptor 2; test: Concentration required to inhibit metabotropic glutamate receptor 2 activity of rat expressed in CHO cells; format: cell-based

T1 sequence (P31421 whole entry): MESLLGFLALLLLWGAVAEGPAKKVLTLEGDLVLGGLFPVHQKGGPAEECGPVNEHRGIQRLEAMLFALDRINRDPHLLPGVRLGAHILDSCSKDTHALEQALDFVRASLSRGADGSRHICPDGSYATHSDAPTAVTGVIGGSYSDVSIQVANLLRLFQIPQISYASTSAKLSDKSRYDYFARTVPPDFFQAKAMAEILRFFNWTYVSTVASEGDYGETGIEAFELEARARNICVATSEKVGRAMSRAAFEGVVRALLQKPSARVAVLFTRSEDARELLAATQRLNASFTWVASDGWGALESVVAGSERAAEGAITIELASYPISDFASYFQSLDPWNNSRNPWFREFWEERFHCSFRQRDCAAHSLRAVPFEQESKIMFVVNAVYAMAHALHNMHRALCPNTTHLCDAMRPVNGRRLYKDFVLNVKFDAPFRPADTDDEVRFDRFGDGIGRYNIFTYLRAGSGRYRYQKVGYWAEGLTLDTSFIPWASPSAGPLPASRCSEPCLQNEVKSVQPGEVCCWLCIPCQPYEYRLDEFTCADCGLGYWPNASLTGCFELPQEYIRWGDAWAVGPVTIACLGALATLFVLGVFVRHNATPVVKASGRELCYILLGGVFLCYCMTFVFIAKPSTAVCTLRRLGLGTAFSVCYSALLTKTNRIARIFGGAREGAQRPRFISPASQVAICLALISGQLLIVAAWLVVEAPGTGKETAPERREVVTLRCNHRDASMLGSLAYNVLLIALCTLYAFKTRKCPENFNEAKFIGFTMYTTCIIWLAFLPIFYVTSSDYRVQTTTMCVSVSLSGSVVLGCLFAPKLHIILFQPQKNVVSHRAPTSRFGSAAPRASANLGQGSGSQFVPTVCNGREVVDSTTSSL
T4 sequence (P31424 whole entry): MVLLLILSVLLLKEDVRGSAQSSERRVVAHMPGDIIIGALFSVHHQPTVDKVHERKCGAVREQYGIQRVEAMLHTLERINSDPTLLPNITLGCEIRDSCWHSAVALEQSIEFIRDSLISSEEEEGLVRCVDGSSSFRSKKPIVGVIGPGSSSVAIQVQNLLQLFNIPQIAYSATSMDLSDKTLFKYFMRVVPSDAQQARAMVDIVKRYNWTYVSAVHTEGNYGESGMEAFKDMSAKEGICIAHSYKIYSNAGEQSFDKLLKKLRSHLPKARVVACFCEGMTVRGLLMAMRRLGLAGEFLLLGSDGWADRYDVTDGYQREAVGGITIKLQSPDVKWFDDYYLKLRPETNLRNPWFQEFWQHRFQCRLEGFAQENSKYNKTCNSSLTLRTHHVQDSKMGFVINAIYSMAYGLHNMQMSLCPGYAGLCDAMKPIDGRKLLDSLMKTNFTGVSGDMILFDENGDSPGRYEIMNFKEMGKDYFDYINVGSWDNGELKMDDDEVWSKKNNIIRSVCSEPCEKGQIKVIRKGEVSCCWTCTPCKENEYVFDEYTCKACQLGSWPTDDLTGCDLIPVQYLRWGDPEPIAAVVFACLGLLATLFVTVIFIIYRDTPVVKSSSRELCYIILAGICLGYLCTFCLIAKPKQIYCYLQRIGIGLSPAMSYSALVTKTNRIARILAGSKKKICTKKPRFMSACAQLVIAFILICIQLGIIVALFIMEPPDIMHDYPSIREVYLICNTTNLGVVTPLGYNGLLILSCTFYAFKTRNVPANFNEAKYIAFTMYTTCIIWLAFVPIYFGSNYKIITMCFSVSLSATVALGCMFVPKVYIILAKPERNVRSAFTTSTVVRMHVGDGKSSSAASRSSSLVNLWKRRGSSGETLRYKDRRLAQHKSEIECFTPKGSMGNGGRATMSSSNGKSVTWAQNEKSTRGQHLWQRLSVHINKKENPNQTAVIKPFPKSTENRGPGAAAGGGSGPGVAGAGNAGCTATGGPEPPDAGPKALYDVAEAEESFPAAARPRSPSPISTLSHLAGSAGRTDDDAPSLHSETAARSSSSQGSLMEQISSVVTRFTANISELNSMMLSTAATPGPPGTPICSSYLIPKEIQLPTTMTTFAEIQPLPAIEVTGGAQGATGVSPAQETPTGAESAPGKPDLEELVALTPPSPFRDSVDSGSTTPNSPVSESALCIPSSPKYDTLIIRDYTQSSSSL
T5 sequence (P35349 whole entry): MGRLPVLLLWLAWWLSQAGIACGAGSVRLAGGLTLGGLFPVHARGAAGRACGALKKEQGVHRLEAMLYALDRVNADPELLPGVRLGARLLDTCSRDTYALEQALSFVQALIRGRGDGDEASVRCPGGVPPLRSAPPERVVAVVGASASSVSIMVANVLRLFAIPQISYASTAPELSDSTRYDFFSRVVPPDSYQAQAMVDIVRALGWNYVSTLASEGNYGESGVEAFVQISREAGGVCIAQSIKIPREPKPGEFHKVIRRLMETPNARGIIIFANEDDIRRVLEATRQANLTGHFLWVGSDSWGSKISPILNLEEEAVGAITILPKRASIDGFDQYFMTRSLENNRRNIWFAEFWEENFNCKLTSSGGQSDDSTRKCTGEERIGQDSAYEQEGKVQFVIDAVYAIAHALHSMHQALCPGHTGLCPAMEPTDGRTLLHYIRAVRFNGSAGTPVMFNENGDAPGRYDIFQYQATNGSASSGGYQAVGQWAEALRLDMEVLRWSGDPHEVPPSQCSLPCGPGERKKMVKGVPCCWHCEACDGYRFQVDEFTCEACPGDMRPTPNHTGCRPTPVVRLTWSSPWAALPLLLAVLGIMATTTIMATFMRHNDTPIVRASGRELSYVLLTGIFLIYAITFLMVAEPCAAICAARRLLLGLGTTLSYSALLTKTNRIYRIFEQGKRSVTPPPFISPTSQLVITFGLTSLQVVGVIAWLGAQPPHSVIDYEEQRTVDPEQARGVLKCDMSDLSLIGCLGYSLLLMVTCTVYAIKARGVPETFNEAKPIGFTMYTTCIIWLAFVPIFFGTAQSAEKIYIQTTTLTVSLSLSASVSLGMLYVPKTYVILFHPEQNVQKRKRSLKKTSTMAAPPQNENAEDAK
T2 sequence (P31422 whole entry): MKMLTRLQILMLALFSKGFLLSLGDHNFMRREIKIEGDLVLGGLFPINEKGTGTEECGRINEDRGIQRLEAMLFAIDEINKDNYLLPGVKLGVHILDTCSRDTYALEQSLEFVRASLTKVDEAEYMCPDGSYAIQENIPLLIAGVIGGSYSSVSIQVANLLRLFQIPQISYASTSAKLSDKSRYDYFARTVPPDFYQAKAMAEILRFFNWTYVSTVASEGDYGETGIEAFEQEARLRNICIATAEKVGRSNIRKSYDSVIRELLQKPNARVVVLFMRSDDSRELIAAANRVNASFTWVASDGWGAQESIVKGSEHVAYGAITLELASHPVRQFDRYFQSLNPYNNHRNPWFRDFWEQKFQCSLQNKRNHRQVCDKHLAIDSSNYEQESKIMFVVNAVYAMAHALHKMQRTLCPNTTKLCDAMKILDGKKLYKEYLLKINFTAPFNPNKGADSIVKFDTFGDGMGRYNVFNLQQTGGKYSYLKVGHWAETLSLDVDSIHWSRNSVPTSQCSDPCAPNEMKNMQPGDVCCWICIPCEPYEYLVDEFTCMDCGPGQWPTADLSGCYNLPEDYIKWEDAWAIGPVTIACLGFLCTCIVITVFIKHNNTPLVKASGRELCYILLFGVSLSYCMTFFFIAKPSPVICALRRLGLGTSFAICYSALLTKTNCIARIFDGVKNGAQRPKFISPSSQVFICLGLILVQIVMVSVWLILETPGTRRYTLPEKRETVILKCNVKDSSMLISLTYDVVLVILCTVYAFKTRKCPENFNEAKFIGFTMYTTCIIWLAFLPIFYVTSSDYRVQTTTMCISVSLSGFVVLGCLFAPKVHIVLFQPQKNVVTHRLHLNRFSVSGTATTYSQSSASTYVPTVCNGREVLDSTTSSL
T3 sequence (P23385 whole entry): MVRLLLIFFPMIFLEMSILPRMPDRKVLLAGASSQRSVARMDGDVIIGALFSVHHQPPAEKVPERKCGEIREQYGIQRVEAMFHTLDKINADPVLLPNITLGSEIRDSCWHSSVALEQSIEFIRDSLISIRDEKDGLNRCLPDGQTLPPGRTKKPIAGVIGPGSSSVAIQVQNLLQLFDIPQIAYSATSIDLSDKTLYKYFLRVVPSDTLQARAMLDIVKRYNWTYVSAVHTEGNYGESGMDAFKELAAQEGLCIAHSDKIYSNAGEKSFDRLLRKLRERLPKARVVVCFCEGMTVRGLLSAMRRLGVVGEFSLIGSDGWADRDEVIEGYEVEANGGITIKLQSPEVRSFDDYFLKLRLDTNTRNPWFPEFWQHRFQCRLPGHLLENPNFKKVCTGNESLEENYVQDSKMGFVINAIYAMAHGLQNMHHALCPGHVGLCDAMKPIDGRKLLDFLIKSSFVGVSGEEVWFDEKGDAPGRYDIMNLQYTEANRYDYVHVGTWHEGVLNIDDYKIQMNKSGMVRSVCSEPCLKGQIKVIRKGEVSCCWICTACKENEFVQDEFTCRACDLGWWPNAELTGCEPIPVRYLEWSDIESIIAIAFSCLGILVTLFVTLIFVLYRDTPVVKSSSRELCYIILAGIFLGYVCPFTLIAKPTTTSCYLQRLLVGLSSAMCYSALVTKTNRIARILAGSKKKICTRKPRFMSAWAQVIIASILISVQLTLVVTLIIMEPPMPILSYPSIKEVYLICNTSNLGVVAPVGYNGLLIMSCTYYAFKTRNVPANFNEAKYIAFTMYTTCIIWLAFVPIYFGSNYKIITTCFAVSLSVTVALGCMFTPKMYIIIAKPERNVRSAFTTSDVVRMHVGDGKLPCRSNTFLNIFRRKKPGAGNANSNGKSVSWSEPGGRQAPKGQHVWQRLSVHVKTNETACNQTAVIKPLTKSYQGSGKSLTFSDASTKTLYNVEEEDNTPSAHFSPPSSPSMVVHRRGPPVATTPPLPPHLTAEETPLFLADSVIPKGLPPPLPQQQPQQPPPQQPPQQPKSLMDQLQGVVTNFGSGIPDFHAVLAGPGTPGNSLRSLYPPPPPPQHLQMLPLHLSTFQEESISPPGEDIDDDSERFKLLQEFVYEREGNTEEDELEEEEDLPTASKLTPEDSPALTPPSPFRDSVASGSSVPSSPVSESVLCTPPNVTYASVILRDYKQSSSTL

SMILES: N[C@@]1(C(=O)O)[C@H](O)C[C@@H]2[C@H]1[C@@]2(F)C(=O)O
EC50 [1]: > 100000 nM | Ki [2]: 32.9 nM | Ki [3]: 67.1 nM

SMILES: N[C@](CC1c2ccccc2Oc2ccccc21)(C(=O)O)[C@H]1C[C@@H]1C(=O)O
EC50 [4]: > 100000 nM | EC50 [5]: > 100000 nM | EC50 [6]: > 100000 nM | IC50 [7]: 8990 nM | IC50 [8]: 2650 nM | IC50 [9]: 11400 nM | IC50 [10]: 1140 nM | Ki [11]: 110 nM

SMILES: CC[C@H](O[C@@H]1C[C@@H]2[C@H]([C@]1(N)C(=O)O)[C@@]2(F)C(=O)O)c1ccc(Cl)c(Cl)c1
Ki [2]: 3.12 nM

SMILES: N[C@]1(C(=O)O)[C@H]2[C@@H](C[C@H]1OC(c1ccccc1)c1ccccc1)[C@]2(F)C(=O)O
half-life [12]: 3.63 h | EC50 [1]: > 100000 nM | IC50 [37]: 24.4 nM | concentration at 6 h [15]: 2.04 ng/mL | Cmax [16]: 25 ng/mL | Cmax [17]: 85.1 ng/mL | Cmax [18]: 312 ng/mL | Cmax [19]: 2.04 ng/mL | Cmax [20]: 61.3 ng/mL | half-life [34]: 9 h | half-life [21]: 2.8 h | concentration at 24 h [35]: 0.51 ng/mL | concentration at 1 h [22]: 61.3 ng/mL | concentration at 3 h [23]: 37.6 ng/mL | concentration at 6 h [24]: 23.1 ng/mL | concentration at 24 h [36]: 0.2 ng/mL | Ki [2]: 2.58 nM | Ki [3]: 3.93 nM | Tmax [25]: 0.7 h | Tmax [26]: 1.8 h | Tmax [27]: 1 h | Tmax [28]: 6 h | Tmax [29]: 1 h | half-life [30]: 1.62 h | half-life [31]: 2.2 h

SMILES: CO[C@@H]1C[C@@H]2[C@H]([C@]1(N)C(=O)O)[C@@]2(F)C(=O)O
Ki [2]: 39.2 nM | Ki [3]: 88.1 nM

SMILES: N[C@]1(C(=O)O)[C@H]2[C@@H](C[C@H]1OC(c1ccc(Cl)cc1)c1ccc(Cl)cc1)[C@]2(F)C(=O)O
Ki [2]: 3.75 nM

Other lines, results leading:

Ki [2]: 14.4 nM
SMILES: N[C@]1(C(=O)O)[C@H]2[C@@H](C[C@H]1OCc1cc(F)ccc1F)[C@]2(F)C(=O)O

Ki [2]: 5.92 nM
SMILES: COc1cccc(CO[C@@H]2C[C@@H]3[C@H]([C@]2(N)C(=O)O)[C@@]3(F)C(=O)O)c1

Ki [2]: 5.81 nM
SMILES: C[C@H](O[C@@H]1C[C@@H]2[C@H]([C@]1(N)C(=O)O)[C@@]2(F)C(=O)O)c1ccc(Cl)c(Cl)c1

half-life [12]: 3.28 h | EC50 [1]: > 100000 nM | concentration at 1 h [13]: 2.51 ng/mL | concentration at 3 h [14]: 3.66 ng/mL | concentration at 6 h [15]: 3.39 ng/mL | Cmax [16]: 76.6 ng/mL | Cmax [17]: 272 ng/mL | Cmax [18]: 651 ng/mL | Cmax [19]: 3.66 ng/mL | Cmax [20]: 225 ng/mL | half-life [21]: 2.5 h | concentration at 1 h [22]: 176 ng/mL | concentration at 3 h [23]: 225 ng/mL | concentration at 6 h [24]: 98.2 ng/mL | Ki [2]: 3.17 nM | Ki [3]: 4.77 nM | Tmax [25]: 1.3 h | Tmax [26]: 2.3 h | Tmax [27]: 2.7 h | Tmax [28]: 3 h | Tmax [29]: 3 h | half-life [30]: 1.67 h | half-life [31]: 3.75 h
SMILES: N[C@]1(C(=O)O)[C@H]2[C@@H](C[C@H]1OCc1ccc(Cl)cc1)[C@]2(F)C(=O)O

half-life [12]: 2.77 h | EC50 [4]: > 100000 nM | EC50 [1]: > 100000 nM | EC50 [32]: > 100000 nM | EC50 [5]: > 100000 nM | EC50 [6]: > 100000 nM | IC50 [7]: 93300 nM | IC50 [33]: 24 nM | IC50 [8]: 1740 nM | IC50 [9]: 117000 nM | IC50 [10]: 2060 nM | concentration at 1 h [13]: 3.88 ng/mL | concentration at 3 h [14]: 8.02 ng/mL | concentration at 6 h [15]: 13.2 ng/mL | Cmax [16]: 214 ng/mL | Cmax [17]: 932 ng/mL | Cmax [18]: 2960 ng/mL | Cmax [19]: 13.2 ng/mL | Cmax [20]: 492 ng/mL | half-life [34]: 10.9 h | half-life [21]: 2.3 h | concentration at 24 h [35]: 4.22 ng/mL | concentration at 1 h [22]: 364 ng/mL | concentration at 3 h [23]: 429 ng/mL | concentration at 6 h [24]: 492 ng/mL | concentration at 24 h [36]: 2.1 ng/mL | Ki [2]: 2.38 nM | Ki [3]: 4.46 nM | Tmax [25]: 2 h | Tmax [26]: 2.7 h | Tmax [27]: 3.3 h | Tmax [28]: 6 h | Tmax [29]: 6 h | half-life [30]: 2.15 h | half-life [31]: 2.76 h | Ki [11]: 664 nM
SMILES: N[C@]1(C(=O)O)[C@H]2[C@@H](C[C@H]1OCc1ccc(Cl)c(Cl)c1)[C@]2(F)C(=O)O

Ki [2]: > 10000 nM
SMILES: N[C@]1(C(=O)O)[C@@H](OCc2ccc(Cl)c(Cl)c2)C[C@H]2[C@@H]1[C@]2(F)C(=O)O

Ki [2]: 7.02 nM
SMILES: N[C@]1(C(=O)O)[C@H]2[C@@H](C[C@H]1OCc1c(F)cccc1F)[C@]2(F)C(=O)O

Ki [2]: 9.34 nM
SMILES: N[C@]1(C(=O)O)[C@H]2[C@@H](C[C@H]1OCc1cccc(-c3ccccc3)c1)[C@]2(F)C(=O)O

Ki [2]: 3.28 nM
SMILES: N[C@]1(C(=O)O)[C@H]2[C@@H](C[C@H]1OCc1cccc(Cl)c1)[C@]2(F)C(=O)O
